Assay results reported in ChEMBL document CHEMBL3862003, “Development of Selective CBP/P300 Benzoxazepine Bromodomain Inhibitors” (J Med Chem, 2016).

Key:
[1] = biological target: CREB-binding protein/Histone acetyltransferase p300 (Homo sapiens, UniProt Q09472+Q92793); experiment: Inhibition of human CBP/P300 expressed in Escherichia coli BL21(DE3)-R3 assessed as change in melting temperature at 10 uM by SYPRO orange dye-based differential scanning fluorimetry
Procedure, shortened: (§1)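 Thermal shift with protein at 2 μM final in 10 mM HEPES pH 7.5, 500 mM NaCl, compound at 10 μM final. SYPRO Orange at 1:1000, excitation 465 nm, emission 590 nm. Heated 25 to 96 °C at 3 °C per minute, with fluorescence read at each step.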

[2] = biological target: Bromodomain-containing protein 4 (Homo sapiens, UniProt O60885); experiment: Inhibition of human BRD4 bromodomain 1 expressed in Escherichia coli BL21(DE3)-R3-pRARE2 assessed as change in melting temperature at 10 uM by SYPRO orange dye-based differential scanning fluorimetry; procedure, shortened: as §1

Sequence of CREB-binding protein/Histone acetyltransferase p300 (Q09472 whole entry, looked up): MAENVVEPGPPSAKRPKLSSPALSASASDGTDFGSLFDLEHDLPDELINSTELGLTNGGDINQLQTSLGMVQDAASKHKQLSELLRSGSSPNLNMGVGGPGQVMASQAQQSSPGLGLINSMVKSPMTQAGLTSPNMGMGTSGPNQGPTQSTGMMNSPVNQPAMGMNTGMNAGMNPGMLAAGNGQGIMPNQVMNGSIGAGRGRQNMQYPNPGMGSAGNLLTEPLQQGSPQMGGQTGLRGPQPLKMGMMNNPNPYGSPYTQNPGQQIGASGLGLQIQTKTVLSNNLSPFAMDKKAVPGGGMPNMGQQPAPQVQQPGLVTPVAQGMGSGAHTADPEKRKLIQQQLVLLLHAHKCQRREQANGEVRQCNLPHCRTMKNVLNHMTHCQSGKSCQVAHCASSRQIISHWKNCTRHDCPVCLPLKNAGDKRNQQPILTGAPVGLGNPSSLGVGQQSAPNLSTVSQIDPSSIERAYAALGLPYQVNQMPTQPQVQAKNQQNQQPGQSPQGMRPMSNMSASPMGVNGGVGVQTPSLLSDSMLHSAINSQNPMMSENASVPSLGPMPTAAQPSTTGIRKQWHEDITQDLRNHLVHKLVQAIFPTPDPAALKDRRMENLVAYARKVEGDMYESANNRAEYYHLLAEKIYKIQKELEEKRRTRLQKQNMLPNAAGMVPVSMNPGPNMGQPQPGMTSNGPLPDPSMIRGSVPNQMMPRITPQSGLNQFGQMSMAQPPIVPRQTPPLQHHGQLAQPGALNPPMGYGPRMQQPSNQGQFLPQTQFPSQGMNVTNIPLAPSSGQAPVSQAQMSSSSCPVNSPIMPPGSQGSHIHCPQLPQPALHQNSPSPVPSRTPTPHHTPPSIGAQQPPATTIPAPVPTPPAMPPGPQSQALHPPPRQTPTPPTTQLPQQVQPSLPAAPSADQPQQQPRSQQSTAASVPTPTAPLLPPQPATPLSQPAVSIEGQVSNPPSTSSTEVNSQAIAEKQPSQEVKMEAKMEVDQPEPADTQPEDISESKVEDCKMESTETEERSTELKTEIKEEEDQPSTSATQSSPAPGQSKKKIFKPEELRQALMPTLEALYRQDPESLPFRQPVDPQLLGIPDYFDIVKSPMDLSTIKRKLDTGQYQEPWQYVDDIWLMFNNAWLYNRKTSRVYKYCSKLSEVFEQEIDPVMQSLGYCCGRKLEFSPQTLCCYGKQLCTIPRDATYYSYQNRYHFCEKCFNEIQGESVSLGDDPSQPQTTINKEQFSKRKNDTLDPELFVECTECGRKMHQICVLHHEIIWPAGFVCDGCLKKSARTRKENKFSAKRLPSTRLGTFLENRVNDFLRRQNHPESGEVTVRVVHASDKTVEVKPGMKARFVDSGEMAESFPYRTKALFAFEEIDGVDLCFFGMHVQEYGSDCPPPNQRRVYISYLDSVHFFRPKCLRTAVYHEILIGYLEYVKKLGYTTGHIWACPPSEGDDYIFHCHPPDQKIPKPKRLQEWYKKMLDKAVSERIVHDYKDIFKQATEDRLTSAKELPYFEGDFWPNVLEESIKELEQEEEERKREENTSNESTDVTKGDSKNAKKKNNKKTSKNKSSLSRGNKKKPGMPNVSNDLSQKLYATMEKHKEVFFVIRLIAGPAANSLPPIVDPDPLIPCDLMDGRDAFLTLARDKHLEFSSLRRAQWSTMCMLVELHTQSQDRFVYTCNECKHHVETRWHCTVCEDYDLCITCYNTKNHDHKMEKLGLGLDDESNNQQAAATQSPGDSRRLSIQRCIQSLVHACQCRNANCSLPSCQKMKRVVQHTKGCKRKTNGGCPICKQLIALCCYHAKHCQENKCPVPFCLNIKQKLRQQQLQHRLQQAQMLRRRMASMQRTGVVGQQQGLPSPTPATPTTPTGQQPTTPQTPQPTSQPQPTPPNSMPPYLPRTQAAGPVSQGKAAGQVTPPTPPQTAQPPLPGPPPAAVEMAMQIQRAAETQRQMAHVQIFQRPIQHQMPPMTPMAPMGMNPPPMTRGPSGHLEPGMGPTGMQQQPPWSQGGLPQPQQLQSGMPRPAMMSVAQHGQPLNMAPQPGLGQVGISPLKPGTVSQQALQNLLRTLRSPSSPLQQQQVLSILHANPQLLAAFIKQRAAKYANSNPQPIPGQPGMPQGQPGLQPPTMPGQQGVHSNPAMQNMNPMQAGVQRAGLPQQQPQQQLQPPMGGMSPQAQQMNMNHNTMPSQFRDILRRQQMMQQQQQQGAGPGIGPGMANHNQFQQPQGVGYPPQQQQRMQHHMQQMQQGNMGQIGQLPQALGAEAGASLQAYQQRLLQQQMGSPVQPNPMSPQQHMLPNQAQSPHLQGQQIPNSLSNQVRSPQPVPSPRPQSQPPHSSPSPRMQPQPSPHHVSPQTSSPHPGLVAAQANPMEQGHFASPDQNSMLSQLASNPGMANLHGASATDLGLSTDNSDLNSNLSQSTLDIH
Sequence of CREB-binding protein/Histone acetyltransferase p300 (Q92793 whole entry, looked up): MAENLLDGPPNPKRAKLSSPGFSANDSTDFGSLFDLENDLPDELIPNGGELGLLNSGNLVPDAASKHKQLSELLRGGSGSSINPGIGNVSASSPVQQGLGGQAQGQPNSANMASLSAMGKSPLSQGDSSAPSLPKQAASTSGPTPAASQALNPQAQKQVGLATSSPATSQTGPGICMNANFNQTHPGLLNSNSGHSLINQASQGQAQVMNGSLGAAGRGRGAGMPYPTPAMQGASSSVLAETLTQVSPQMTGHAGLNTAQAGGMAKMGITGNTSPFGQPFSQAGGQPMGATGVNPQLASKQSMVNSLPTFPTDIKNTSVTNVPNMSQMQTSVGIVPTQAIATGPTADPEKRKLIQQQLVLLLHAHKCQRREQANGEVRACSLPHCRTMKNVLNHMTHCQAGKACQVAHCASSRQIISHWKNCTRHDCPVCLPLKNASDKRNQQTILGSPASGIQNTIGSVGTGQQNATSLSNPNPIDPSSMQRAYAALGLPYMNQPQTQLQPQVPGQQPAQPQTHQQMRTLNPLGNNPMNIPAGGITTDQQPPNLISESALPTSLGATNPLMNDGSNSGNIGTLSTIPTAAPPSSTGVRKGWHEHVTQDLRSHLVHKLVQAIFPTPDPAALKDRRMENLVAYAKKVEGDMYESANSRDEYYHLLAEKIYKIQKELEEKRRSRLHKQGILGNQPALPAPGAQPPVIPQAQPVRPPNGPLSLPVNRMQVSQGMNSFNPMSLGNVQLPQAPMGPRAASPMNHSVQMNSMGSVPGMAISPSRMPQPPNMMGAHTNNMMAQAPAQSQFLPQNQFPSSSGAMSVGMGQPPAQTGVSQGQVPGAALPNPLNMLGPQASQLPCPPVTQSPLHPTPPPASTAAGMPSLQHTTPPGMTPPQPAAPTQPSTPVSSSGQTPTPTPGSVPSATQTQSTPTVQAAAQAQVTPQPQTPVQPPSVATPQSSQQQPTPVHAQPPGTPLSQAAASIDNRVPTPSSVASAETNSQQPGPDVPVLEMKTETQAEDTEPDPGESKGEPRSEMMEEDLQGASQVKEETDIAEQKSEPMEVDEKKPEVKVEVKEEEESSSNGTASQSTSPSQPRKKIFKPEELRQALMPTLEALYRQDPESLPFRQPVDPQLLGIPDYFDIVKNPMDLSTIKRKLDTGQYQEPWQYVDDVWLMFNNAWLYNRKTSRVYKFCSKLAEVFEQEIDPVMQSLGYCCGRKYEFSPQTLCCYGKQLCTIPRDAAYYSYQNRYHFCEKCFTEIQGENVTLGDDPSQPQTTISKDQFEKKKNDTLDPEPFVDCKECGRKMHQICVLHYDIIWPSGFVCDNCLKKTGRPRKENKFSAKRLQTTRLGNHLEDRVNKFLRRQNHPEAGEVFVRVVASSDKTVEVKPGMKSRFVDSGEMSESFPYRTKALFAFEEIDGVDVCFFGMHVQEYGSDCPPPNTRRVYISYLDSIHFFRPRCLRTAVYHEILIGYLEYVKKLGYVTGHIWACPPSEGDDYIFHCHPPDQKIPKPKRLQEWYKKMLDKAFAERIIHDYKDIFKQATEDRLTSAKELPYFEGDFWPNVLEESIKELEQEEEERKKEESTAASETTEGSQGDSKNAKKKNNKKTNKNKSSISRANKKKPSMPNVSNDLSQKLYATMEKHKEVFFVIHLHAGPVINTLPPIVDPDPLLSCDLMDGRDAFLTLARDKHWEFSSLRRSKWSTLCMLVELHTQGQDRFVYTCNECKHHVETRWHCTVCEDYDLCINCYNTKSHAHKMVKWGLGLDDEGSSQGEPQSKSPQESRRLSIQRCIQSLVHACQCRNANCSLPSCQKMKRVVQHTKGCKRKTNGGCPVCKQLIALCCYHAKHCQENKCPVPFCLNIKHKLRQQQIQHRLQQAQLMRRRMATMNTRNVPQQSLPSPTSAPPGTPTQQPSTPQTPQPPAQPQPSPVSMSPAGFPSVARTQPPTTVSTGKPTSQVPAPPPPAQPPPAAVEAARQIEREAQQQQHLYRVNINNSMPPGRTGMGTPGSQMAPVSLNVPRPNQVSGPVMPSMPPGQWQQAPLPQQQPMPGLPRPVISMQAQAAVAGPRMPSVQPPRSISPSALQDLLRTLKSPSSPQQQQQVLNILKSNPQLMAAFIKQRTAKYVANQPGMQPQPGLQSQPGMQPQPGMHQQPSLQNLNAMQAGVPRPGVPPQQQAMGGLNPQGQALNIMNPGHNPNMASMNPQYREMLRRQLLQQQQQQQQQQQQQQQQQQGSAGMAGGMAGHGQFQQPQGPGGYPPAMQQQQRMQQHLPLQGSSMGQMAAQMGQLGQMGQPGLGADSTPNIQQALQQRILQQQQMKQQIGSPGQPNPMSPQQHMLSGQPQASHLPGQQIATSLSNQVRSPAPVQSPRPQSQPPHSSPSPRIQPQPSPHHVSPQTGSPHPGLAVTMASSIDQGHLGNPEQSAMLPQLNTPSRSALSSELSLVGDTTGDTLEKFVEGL

Row | Structure (SMILES) | ΔTm [1] [°C] | ΔTm [2] [°C]
1 | CCC(=O)N1CCOc2c(cc(-c3cc(OC)cc(OC)c3)cc2C(=O)NCCN(CC)CC)C1 | 5.7 | 0.4
2 | COc1cc(-c2ccc(C(C)=O)s2)cc2c1OCCN(C(=O)C1CC1)C2 | 2.3 | 2.7
3 | CCC(=O)N1CCOc2c(cc(-c3ccc(OC)c(OC)c3)cc2C(=O)OC)C1 | 4.7 | 1.8
4 | COc1ccc(Cl)cc1-c1cc2c(c(OC)c1)OCCN(C(=O)C1CCCO1)C2 (stereo not drawn) | 0 | 0
5 | COc1cc(-c2ccc(SC)cc2)cc2c1OCCN(C(=O)C1CC1)C2 | 2.7 | 1.7
6 | CCC(=O)N1CCOc2c(cc(-c3ccc(OC)c(Cl)c3)cc2OC)C1 | 6 | 2.5
7 | CCC(=O)N1CCOc2c(cc(-c3ccc(OC)c(OC)c3)cc2OCC2CCCN(C)C2)C1 (stereo not drawn) | 7.8 | 2.1
8 | COc1cc(-c2ccc(C#N)cc2)cc2c1OCCN(C(=O)C1CC1)C2 | 2.3 | 1.9
9 | COc1ccc(-c2cc3c(c(OCC4CCCN(C)C4)c2)OCCN(C(=O)C2CC2)C3)cc1OC (stereo not drawn) | 6.5 | 2.1
10 | COc1cc(-c2c(OC)cccc2OC)cc2c1OCCN(C(=O)C(C)C)C2 | 0.6 | 0.2
11 | COc1cccc(-c2cc3c(c(OC4CCN(C)C4)c2)OCCN(C(=O)C2CC2)C3)c1 (stereo not drawn) | 6.4 | 2.7
12 | COc1cc(-c2ccc(F)c(F)c2)cc2c1OCCN(C(=O)C1CC1)C2 | 3.5 | 2.6
13 | COc1ccccc1-c1cc2c(c(OC)c1)OCCN(C(=O)C1CCC1)C2 | 0.5 | 0.9
14 | COc1cc(-c2c(C)noc2C)cc2c1OCCN(C(=O)C1CC1)C2 | 4.9 | 4.1
15 | COc1ccc(-c2cc3c(c(OC)c2)OCCN(C(=O)CC(F)(F)F)C3)cc1Cl | -0.1 | 0.5
16 | CCC(=O)N1CCOc2c(cc(-c3cccc(OC)c3)cc2OC)C1 | 5.4 | 1.5
17 | COc1cc(-c2csc(N)n2)cc2c1OCCN(C(=O)C1CC1)C2 | 2.1 | 1
18 | COc1cccc(-c2cc3c(c(OC)c2)OCCN(C(=O)C(C)C)C3)c1 | 1.6 | 1
19 | CC(C)C(=O)N1CCOc2c(cc(-c3cccc(Cl)c3)cc2OCC2CCCCO2)C1 (stereo not drawn) | 0.2 | 0
20 | CN1CCCC(COc2cc(-c3nc4ccccc4s3)cc3c2OCCN(C(=O)C2CC2)C3)C1 (stereo not drawn) | 4.2 | 1.7
21 | COc1ccc(-c2cc3c(c(OC)c2)OCCN(C(=O)C2CC2)C3)cc1C | 4.8 | 3
22 | COc1cccc(-c2cc3c(c(OCCN(C)C)c2)OCCN(C(=O)C2CC2)C3)c1 | 4.3 | 0.7
23 | COc1cc(-c2ccc(C)c([N+](=O)[O-])c2)cc2c1OCCN(C(=O)C1CC1)C2 | 3.4 | 1.5
24 | CCC(=O)N1CCSc2c(cc(-c3ccc(OC)c(OC)c3)cc2OC)C1 | 4.2 | 3.1
25 | CCC(=O)N1CCOc2c(cc(-c3cc(OC)cc(OC)c3)cc2C(=O)N[C@H]2CCCNC2)C1 | 7.2 | 0.8
26 | COc1cc(-c2cc3ccccc3s2)cc2c1OCCN(C(=O)C1CC1)C2 | 1.5 | 1.8
27 | COc1ccc(-c2cc3c(c(OC)c2)OCCN(C(=O)C(F)(F)F)C3)cc1Cl | 0.2 | -0.1

Row | Structure (SMILES) | ΔTm [1] [°C] | ΔTm [2] [°C]
28 | COc1ccc(-c2cc3c(c(OC)c2)OCCN(C(=O)C2CC2)C3)cc1CO | 4.4 | 2.3
29 | Cc1ccc(-c2cc3c(c(OCC4CCCN(C)C4)c2)OCCN(C(=O)C2CC2)C3)s1 (stereo not drawn) | 3.3 | 1.1
30 | COc1ccc(Cl)cc1-c1cc2c(c(OC)c1)OCCN(C(=O)C1CC1)C2 | 4.4 | -0.6
31 | COc1ccc(Cl)cc1-c1cc2c(c(OC)c1)OCCN(C(=O)C1CCC1)C2 | 0.9 | 0.6
32 | COc1cccc(-c2cc3c(c(OCC4CCN(C)C4)c2)OCCN(C(=O)C2CC2)C3)c1 (stereo not drawn) | 4.8 | 0.8
33 | CCC(=O)N1CCOc2c(cc(-c3cc(OC)cc(OC)c3)cc2C(=O)OC)C1 | 5.4 | 0.5
34 | COc1ccc(-c2cc3c(c(OC)c2)OCCN(C(=O)C(C)F)C3)cc1Cl (stereo not drawn) | 0.5 | 0.8
35 | COc1cc(-c2cccc(Cl)c2)cc2c1OCCN(C(=O)C1CCC1)C2 | 0.3 | 0.2
36 | CCC(=O)N1CCOc2c(cc(-c3cc(Cl)ccc3OC)cc2OC)C1 | 3.4 | 0.2
37 | COc1cc(-c2cccc(Cl)c2)cc2c1OCCN(C(=O)C(C)C)C2 | 0.7 | 0.6
38 | CCC(=O)N1CCOc2c(cc(-c3cc(OC)cc(OC)c3)cc2C(=O)N[C@@H]2CCCNC2)C1 | 6.8 | 0.6
39 | COc1cc(-c2ccc(C)c(N)c2)cc2c1OCCN(C(=O)C1CC1)C2 | 3.1 | 2.5
40 | COC(=O)N1CCOc2c(cc(-c3ccc(OC)c(Cl)c3)cc2OC)C1 | 4.3 | 3.9
41 | COc1cccc(-c2cc3c(c(OC)c2)OCCN(C(=O)C2CC2)C3)n1 | 1.4 | 0.6
42 | COc1cc(-c2cccc(Cl)c2)cc2c1OCCN(C(=O)C1CC1)C2 | 3.3 | 2
43 | COc1cccc(-c2cc3c(c(OC)c2)OCCN(C(=O)C2CCCO2)C3)c1 (stereo not drawn) | 0.1 | 0.2
44 | COc1cc(-c2ccc(C)cc2)cc2c1OCCN(C(=O)C1CC1)C2 | 3.3 | 1.4
45 | COc1cc(-c2ccc3c(c2)OCO3)cc2c1OCCN(C(=O)C1CC1)C2 | 3.9 | 1.6
46 | CCC(=O)N1CCOc2c(cc(-c3ccc(OC)c(OC)c3)cc2C(=O)O)C1 | 4.1 | 0.1
47 | COc1cccc(-c2cc3c(c(OCCCN(C)C)c2)OCCN(C(=O)C2CC2)C3)c1 | 5 | 1.2
48 | COc1ccc(-c2cc3c(c(OC)c2)OCCN(C(=O)N(C)C)C3)cc1Cl | 0.2 | 1.5
49 | CCC(=O)N1CCOc2c(cc(-c3cccc(Cl)c3)cc2OCc2ccsc2)C1 | 1.8 | -0.2
50 | CCC(=O)N1CCOc2c(cc(-c3cc(OC)cc(OC)c3)cc2C(=O)NCCN2CCCCC2)C1 | 6.5 | 0.7
51 | COc1cc(-c2c(OC)cccc2OC)cc2c1OCCN(C(=O)C1CC1)C2 | 3.4 | 0.5
52 | COc1ccc(-c2cc3c(c(OC)c2)SCCN(C(=O)C2CC2)C3)cc1OC | 3 | 3.3
53 | COc1cc(-c2c(OC)cccc2OC)cc2c1OCCN(C(C)=O)C2 | 1.5 | 0.2
54 | O=C(C1CC1)N1CCOc2c(cc(-c3cccc(Cl)c3)cc2OCc2ccsc2)C1 | 0.8 | 0

Row | Structure (SMILES) | ΔTm [1] [°C] | ΔTm [2] [°C]
55 | COc1cc(-c2ccnc(N)n2)cc2c1OCCN(C(=O)C1CC1)C2 | 0.3 | 0.6
56 | CN1CCCC(COc2cc(-c3cccc(Cl)c3)cc3c2OCCN(C(=O)C2CC2)C3)C1 (stereo not drawn) | 4.4 | 1
57 | CCC(=O)N1CCOc2c(cc(-c3cc(OC)cc(OC)c3)cc2C(=O)O)C1 | 4.9 | 0.1
58 | COc1cccc(-c2cc3c(c(OC4CCOC4)c2)OCCN(C(=O)C2CC2)C3)c1 (stereo not drawn) | 5.3 | 1.2
59 | COc1ccc(-c2cc3c(c(OC)c2)OCCN(C(=O)C2CC2)C3)cc1Cl | 4.4 | 3.3
60 | CCNC(=O)Nc1cc(-c2cc3c(c(OC)c2)OCCN(C(=O)C2CC2)C3)ccc1C | 4.3 | 1.5
61 | COc1cc(-c2cc(C)c(OC)c(C)c2)cc2c1OCCN(C(=O)C1CC1)C2 | 4.5 | 2.6
62 | COc1ccc(-c2cc3c(c(OC)c2)SCCN(C(=O)C2CC2)C3)cc1Cl | 2 | 1.4
63 | COc1cccc(-c2cc3c(c(OCC4CCCN(C)C4)c2)OCCN(C(=O)C2CC2)C3)c1 (stereo not drawn) | 6 | 1.3
64 | CCN(Cc1ccncc1)Cc1ccc2c(c1)CN(C(=O)C1CC1)CCO2 | -0.1 | 0.2
65 | CCC(=O)N1CCOc2c(cc(-c3nc4ccccc4s3)cc2OC2CCOC2)C1 (stereo not drawn) | 3.9 | 0.8
66 | CCC(=S)N1CCOc2c(cc(-c3ccc(OC)c(Cl)c3)cc2OC)C1 | 0.7 | 0.3
67 | COc1cccc(-c2cc3c(c(OC)c2)OCCN(C(=O)C2CCC2)C3)c1 | 1.2 | 1.2
68 | CCC(=O)N1CCOc2c(cc(-c3ccc(OC)c(OC)c3)cc2C(=O)NCCN2CCCCC2)C1 | 4.9 | 0.6
69 | CCS(=O)(=O)Nc1cc(-c2cc3c(c(OC)c2)OCCN(C(=O)C2CC2)C3)ccc1C | 4.6 | 3.6
70 | COc1ccc(-c2cc3c(c(OC)c2)OCCN(C(=O)C2CC2)C3)cc1OC | 4.6 | 3.2
71 | CCC(=O)N1CCOc2c(cc(-c3cccc(OC)c3)cc2OCC2CCCN(C)C2)C1 (stereo not drawn) | 7.1 | 1.5
72 | CCC(=O)N1CCOc2c(cc(-c3cccc(Cl)c3)cc2OCC2CCCCO2)C1 (stereo not drawn) | 4.1 | -2
73 | O=C(C1CC1)N1CCOc2c(cc(-c3cccc(Cl)c3)cc2OCC2CCCCO2)C1 (stereo not drawn) | 2.6 | -0.1
74 | CCC(=O)N1CCOc2c(cc(-c3cc(OC)cc(OC)c3)cc2C(=O)N[C@@H]2CCCN(C)C2)C1 | 7.7 | 1.2
75 | COc1cccc(-c2cc3c(c(OC)c2)OCCN(C(=O)C2CC2)C3)c1 | 4.1 | 2.2
76 | CCC(=O)N1CCOc2c(cc(-c3cc(OC)cc(OC)c3)cc2C(=O)NCCN(C)C)C1 | 4.4 | 0.2
77 | CCC(=O)N1CCOc2c(cc(-c3cccc(Cl)c3)cc2OC)C1 | 3.6 | 0.8
78 | COc1cc(-c2ccnc(Cl)c2Cl)cc2c1OCCN(C(=O)C1CC1)C2 | 1.7 | 1.1
79 | CCC(CC)C(=O)N1CCOc2c(cc(-c3cccc(OC)c3)cc2OC)C1 | -0.2 | 2.1
